According to ChEMBL document CHEMBL1150411, “4-(Phenylaminomethylene)isoquinoline-1,3(2H,4H)-diones as potent and selective inhibitors of the cyclin-dependent kinase 4 (CDK4)” (J Med Chem, 2008):
pIC50: −log10 of the molar value. Calls of active or inactive are those of the source. The calls are words filed in the database; no cut-off is given here.

Experiments:
[1] = target: T1, Retinoblastoma-associated protein (Homo sapiens) (UniProt P06400); experiment: Inhibition of retinoblastoma susceptibility gene product phosphorylation in human MCF7 cells after 24 hrs; assay type: cell-based
T1 sequence (whole entry): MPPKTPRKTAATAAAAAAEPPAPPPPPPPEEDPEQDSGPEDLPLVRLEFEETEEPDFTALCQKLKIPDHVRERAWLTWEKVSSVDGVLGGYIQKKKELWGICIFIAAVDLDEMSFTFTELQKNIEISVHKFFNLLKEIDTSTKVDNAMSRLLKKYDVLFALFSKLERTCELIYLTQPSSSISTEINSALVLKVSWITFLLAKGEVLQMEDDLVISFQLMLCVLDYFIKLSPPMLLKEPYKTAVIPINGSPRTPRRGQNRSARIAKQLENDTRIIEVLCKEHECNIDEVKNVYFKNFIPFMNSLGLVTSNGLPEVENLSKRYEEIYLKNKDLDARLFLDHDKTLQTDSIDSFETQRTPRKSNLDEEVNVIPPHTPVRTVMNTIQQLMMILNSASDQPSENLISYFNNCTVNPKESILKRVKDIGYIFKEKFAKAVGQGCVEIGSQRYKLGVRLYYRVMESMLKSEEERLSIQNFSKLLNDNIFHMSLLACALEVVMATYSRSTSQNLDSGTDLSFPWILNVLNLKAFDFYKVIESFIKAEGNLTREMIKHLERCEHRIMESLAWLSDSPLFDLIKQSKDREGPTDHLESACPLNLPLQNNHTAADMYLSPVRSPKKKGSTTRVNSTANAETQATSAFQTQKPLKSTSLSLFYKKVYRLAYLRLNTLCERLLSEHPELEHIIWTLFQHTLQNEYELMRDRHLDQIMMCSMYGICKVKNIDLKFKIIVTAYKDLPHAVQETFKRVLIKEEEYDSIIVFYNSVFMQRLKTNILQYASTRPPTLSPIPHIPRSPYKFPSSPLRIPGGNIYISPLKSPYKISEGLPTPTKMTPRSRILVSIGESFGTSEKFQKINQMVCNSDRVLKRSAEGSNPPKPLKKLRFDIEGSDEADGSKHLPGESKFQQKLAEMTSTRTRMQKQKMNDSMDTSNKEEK
Method in brief: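 MCF-7 cells exposed to compound for 24 h at 37 °C. Extracts separated by SDS-PAGE and immunoblotted with Rb antibody, with the phosphorylated pRB band followed. Also checked with an antibody specific for phospho-Ser807/811 pRB.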

[2] = tested on: MCF7; experiment: Cell cycle arrest in human MCF7 cells assessed as accumulation at S phase at 3 uM after 24 hrs by flow cytometry; assay type: functional
Method in brief: (§1)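 MCF-7 cells in 6-well plates, exposed to compound for 24 h at 37 °C, then pulse-labelled with 10 µM bromodeoxyuridine for 30 min. Cells trypsinized, fixed in 80% methanol at -20 °C, acid-denatured and permeabilized, stained with anti-BrdU-FITC, counterstained with propidium iodide and run on flow cytometry. S-phase percentage taken from the propidium iodide histogram.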

[3] = tested on: HCT-116; experiment: Antiproliferative activity against human HCT116 cells by SRB method; assay type: functional, cell-based
[4] = tested on: MCF7; experiment: Cell cycle arrest in human MCF7 cells assessed as accumulation at S phase at 0.1 uM after 24 hrs by flow cytometry; assay type: functional; method in brief: as §1
[5] = tested on: MCF7; experiment: Decrease in cyclin D1 level in human MCF7 cells at 7.5 to 10 uM after 24 hrs by immunoblot analysis; assay type: functional; set-up: scale not given: the % may be the effect or the level left
Method in brief: (§2)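 MCF-7 cells incubated with or without compound for 24 h at 37 °C. Lysates made in Tris/NaCl/EDTA/NP-40/deoxycholate buffer containing PMSF, DTT, NaF and vanadate. 10-20 µg protein run on 8 or 10% SDS-PAGE and blotted to nitrocellulose. Probed with antibodies to each regulatory protein; actin antibody served as loading control.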

[6] = tested on: MCF7; experiment: Increase in cyclin E level in human MCF7 cells at >2 uM after 24 hrs by immunoblot analysis; assay type: functional; method in brief: as §2
[7] = tested on: MCF7; experiment: Decrease in CDK4 level in human MCF7 cells at 7.5 to 10 uM after 24 hrs by immunoblot analysis; assay type: functional; set-up: scale not given: the % may be the effect or the level left; method in brief: as §2
[8] = tested on: MCF7; experiment: Decrease in CDK1 level in human MCF7 cells at 7.5 uM after 24 hrs by immunoblot analysis; assay type: functional; set-up: scale not given: the % may be the effect or the level left; method in brief: as §2
[9] = tested on: MCF7; experiment: Cell cycle arrest in human MCF7 cells assessed as accumulation at G1 phase after 24 hrs by flow cytometry; assay type: functional, cell-based; method in brief: as §1
[10] = tested on: MCF7; experiment: Decrease in cyclin B level in human MCF7 cells at 4 uM after 24 hrs by immunoblot analysis; assay type: functional; set-up: scale not given: the % may be the effect or the level left; method in brief: as §2
[11] = target: Cyclin-dependent kinase 1/cyclin B1 (Homo sapiens, UniProt P06493); experiment: Inhibition of CDK1/Cyclin B1 expressed in Sf9 cells-baculovirus system assessed as retinoblastoma susceptibility gene product phosphorylation
[12] = tested on: MCF7; experiment: Decrease in p27 level in human MCF7 cells at 7.5 uM after 24 hrs by immunoblot analysis; assay type: functional; set-up: scale not given: the % may be the effect or the level left; method in brief: as §2
[13] = tested on: MCF7; experiment: Decrease in CDK2 level in human MCF7 cells at 7.5 uM after 24 hrs by immunoblot analysis; assay type: functional; set-up: scale not given: the % may be the effect or the level left; method in brief: as §2
[14] = target: Cyclin-dependent kinase 2 (Homo sapiens, UniProt P24941); experiment: Inhibition of CDK2/cyclin E expressed in Sf9 cells-baculovirus system assessed as retinoblastoma susceptibility gene product phosphorylation
[15] = tested on: MCF7; experiment: Cell cycle arrest in human MCF7 cells assessed as accumulation at S phase at 0.3 uM after 24 hrs by flow cytometry; assay type: functional; method in brief: as §1
[16] = target: Cyclin-dependent kinase 4/cyclin D1 (Homo sapiens, UniProt P11802); experiment: Inhibition of CDK4/cyclin D1 expressed in Sf9 cells-baculovirus system assessed as retinoblastoma susceptibility gene product phosphorylation
[17] = tested on: MCF7; experiment: Antiproliferative activity against human MCF7 cells by SRB method; assay type: functional, cell-based
[18] = tested on: MCF7; experiment: Cell cycle arrest in human MCF7 cells assessed as accumulation at S phase at 1 uM after 24 hrs by flow cytometry; assay type: functional; method in brief: as §1

Cyclin-dependent kinase 1/cyclin B1, sequence (P06493 whole entry): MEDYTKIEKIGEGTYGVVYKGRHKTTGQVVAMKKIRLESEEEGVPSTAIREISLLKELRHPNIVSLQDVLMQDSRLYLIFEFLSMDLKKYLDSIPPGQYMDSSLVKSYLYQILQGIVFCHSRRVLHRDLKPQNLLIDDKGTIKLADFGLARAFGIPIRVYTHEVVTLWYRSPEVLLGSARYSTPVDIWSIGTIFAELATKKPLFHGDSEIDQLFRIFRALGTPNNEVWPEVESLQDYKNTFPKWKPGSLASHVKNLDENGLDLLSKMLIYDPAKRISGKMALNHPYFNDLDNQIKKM
Cyclin-dependent kinase 1/cyclin B1, sequence (P14635 whole entry, further chain): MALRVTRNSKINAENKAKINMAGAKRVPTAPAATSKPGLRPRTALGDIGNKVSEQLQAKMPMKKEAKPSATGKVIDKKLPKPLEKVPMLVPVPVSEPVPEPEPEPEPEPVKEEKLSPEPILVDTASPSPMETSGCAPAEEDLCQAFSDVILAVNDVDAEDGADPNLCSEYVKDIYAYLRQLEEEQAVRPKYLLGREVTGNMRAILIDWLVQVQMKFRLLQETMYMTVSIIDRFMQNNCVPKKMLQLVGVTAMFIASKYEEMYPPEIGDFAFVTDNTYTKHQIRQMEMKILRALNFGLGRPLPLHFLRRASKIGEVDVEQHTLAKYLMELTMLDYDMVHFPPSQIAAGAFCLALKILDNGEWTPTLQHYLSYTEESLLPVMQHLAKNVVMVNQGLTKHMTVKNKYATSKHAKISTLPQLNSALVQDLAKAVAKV
Cyclin-dependent kinase 4/cyclin D1, sequence (P11802 whole entry): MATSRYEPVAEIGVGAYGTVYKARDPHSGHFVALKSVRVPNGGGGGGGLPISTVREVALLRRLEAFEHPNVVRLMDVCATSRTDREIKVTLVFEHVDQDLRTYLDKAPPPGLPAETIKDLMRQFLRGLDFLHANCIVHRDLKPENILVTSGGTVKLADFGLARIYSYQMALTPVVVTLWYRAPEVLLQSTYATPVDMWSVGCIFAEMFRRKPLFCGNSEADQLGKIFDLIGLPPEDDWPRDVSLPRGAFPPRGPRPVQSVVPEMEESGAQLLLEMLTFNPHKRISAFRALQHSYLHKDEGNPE
Cyclin-dependent kinase 4/cyclin D1, sequence (P24385 whole entry, further chain): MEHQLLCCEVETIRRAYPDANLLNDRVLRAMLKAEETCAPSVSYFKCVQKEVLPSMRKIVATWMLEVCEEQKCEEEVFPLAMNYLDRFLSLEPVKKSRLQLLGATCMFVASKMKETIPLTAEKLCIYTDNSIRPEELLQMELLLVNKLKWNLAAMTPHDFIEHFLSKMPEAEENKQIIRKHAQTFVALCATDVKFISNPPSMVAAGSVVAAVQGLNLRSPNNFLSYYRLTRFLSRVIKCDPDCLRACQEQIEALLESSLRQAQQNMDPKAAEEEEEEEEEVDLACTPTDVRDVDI

Activity [1]	pIC50 [3]	pIC50 [11]	pIC50 [14]	pIC50 [16]	pIC50 [17]	Compound	Activity [2]	Activity [4]	Activity [5]	Activity [6]	Activity [7]	Activity [8]	Activity [9]	Activity [10]	Activity [12]	Activity [13]	Activity [15]	Activity [18]
Dose-dependent effect	5.30	< 4.30	< 4.30	5.96	5.51	O=C1NC(=O)c2ccc(Br)cc2/C1=C/Nc1ccc(CN2CCCCC2)cc1	2%	35%	85%	5%	60%	40%	Active	60%	45%	55%	34%	10%
Dose-dependent effect	5.51	< 4.30	–	–	5.52	CN1CCN(c2ccc(N/C=C3\C(=O)NC(=O)c4ccc(Br)cc43)cc2)CC1	3%	37%	–	–	–	–	Active	–	–	–	32%	16%
